# Screens (PubChem)
# In the library only some 2.3% were active in any assay of this set; here they are far more common.
# TRPC6 act = activates the mouse TRPC6 cation channel | Q61143 | HEK293-TRPC6 membrane potential dye fluorescence; active compounds read high | B-score at 10 µM | 0.13% of 310,000 active | AID 2550;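 active means B-score of the integrated fluorescence ratio above library mean plus 3 SD, and starting fluorescence ratio within library mean plus 5 SD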;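 further: higher score means more depolarization so channel activation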
# Target sequence (Q61143 whole entry, looked up): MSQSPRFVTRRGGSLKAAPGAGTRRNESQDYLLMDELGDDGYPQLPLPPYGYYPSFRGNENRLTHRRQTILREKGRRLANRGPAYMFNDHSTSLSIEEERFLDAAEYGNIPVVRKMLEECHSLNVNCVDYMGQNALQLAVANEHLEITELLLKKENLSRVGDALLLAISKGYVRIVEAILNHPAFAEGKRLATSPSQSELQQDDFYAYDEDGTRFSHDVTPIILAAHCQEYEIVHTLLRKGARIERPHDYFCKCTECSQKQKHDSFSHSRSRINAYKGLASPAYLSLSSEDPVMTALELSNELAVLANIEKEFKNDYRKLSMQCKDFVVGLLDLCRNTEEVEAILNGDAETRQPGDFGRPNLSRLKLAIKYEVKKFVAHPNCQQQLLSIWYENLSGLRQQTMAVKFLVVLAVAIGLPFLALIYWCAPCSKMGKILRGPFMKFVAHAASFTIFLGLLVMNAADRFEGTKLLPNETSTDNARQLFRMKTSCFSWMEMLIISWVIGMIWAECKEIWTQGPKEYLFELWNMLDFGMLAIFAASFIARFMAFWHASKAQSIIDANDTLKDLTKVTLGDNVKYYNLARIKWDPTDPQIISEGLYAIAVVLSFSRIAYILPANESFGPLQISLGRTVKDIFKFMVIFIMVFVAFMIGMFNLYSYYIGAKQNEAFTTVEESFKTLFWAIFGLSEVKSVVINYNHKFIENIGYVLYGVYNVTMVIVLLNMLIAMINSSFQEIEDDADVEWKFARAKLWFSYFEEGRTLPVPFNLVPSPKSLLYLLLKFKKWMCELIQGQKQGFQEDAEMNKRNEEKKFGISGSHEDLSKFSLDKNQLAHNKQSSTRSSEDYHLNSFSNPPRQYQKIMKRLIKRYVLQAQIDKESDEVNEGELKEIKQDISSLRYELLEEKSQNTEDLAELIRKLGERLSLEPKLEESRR
# TRPC4 block = inhibitors of mouse TRPC4 channel. Q9QUQ5. HEK293 TRPC4beta/mu-opioid, DAMGO-evoked Fluo4 calcium flux; active compounds read low. B-score at 10 µM. 0.39% of 300,000 active. AID 2247;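 active means B-score over 3 SD under the library average, no early fluorescence shift, positive overall ratio signal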
#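 Material: HEK293 cells with stable TRPC4beta plus mu-opioid receptor expression / Probe or stimulus: DAMGO in two steps, submaximal then maximal / Compound: single concentration per test compound / Technique: kinetic Fluo4 fluorescence imaging of calcium influx / Read-out: per-well B score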
# TRPC4 potent = TRPC4 (mouse) allosteric potentiation | HEK293 TRPC4beta/mu-opioid, DAMGO EC20, Fluo-4 Ca2+ flux; active compounds read high | AID 2227 | B-score at 10 µM | 0.42% of 310,000 active | Q9QUQ5;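 active means B-score of calcium response area above 5 SD of library B-scores, with initial fluorescence ratio within 5 SD of library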;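 further: B-score of integrated fluorescence ratio over time as area under calcium response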
# TRPC4 act = TRPC4 (mouse) channel activation | HEK293 TRPC4beta/mu-opioid, Fluo4 calcium fluorescence; active compounds read high | B-score at 10 µM | 0.49% of 310,000 active | AID 2237;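 active means B-score above 5 SD of library B-scores, and initial fluorescence ratio not above library mean plus 5 SD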;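 further: positive B-score marks a calcium rise read as TRPC4 activation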
#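 System: HEK293 cells stably co-expressing mouse TRPC4beta and mu-opioid receptor; Schedule: Fluo4 dye loading 45 min at room temperature, 110 s recording; Detection: Fluo4 fluorescence, kinetic; Evaluation: B-scored integrated calcium fluorescence ratio; Controls: buffer (low) and maximal DAMGO (high).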
# TRPC6 inhibitor = mouse TRPC6 channel inhibition. HEK293-TRPC6, membrane potential dye, ACh-evoked depolarization; active compounds read low. AID 2553. 1.1% of 310,000 active. B-score at 10 µM;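 active means B-score under library mean minus 3 SD, initial fluorescence not abnormally high, positive integrated signal ratio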;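 further: B-score derived from integrated fluorescence ratio over the kinetic read; more negative B-score means stronger inhibition of depolarization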
# CR mimetic SO = caloric restriction mimetics inhibiting age-related superoxide in yeast; S. cerevisiae aged cells, superoxide DHE fluorescence; active compounds read low; superoxide response (% of plate mean), % at 10 µM; 0.18% of 330,000 active; AID 2690;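 active means superoxide response under a set limit, about three screen SD below normal, cut at about 65% in these data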;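 further: yeast aged for seven days with compound at 30 °C before DHE staining; 100% = average MFI of all compound-treated wells on the plate with controls excluded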
# An asterisk follows results filed as active; i = inactive; . = no result given; ! = a repeat was not active.
SMILES,TRPC6 act,TRPC4 block,TRPC4 potent,TRPC4 act,TRPC6 inhibitor,CR mimetic SO
CCCN(CCC)CCNC(=O)c1cc2c(=O)n(C)c3ccccc3c2n1C,i,i,13*,i,i,110
C=CCN(C)CC/C=C1\c2ccccc2CSc2ccccc21,i,-5*,i,i,i,103
COc1ccc(/C=C/C(=O)Oc2cc(O)cc(O)c2)cc1,i,-7*,i,i,i,100
NC(CCCCc1ccccc1)c1cccc2ccccc12 (centres undefined),i,i,i,i,-7.9*,92
c1ccc2c(-c3[nH]ncc3CNCCCn3ncc4ccccc43)cccc2c1,i,i,i,64*,i,96
O=C(Nc1cccc(Cl)c1)N1CCN2C(=O)c3ccccc3C12c1ccccc1 (centres undefined),i,-6*,i,i,i,114
CCCCC(=O)Nc1nn(CC(C)C)c2nc3ccccc3cc12,i,i,i,i,i,104
CC(C)OC(=O)c1c2nc3ccccc3nc2n2c1[nH]c(=O)c1ccccc12,i,i,10*,i,i,108
CN1CCN(CC#CCn2c3ccccc3c3ccccc32)CC1,i,i,16*,i,i,90
O=C(COc1ccc(F)cc1)c1c(O)cc(O)cc1O,i,-6*,i,i,i,98
CC(=C/c1ccccc1)/C=N/n1c(-c2ccncc2)n[nH]c1=S,i,i,15*,i,i,112
O=C1CNC(=O)/C(=C\c2ccccc2)N1,i,i,i,i,i,91
CN(CC(=O)Nc1ccc(S(=O)(=O)N(C)C)cc1)Cc1ccc(C(F)(F)F)cc1,i,i,i,i,i,98
COC(=O)CSc1nnc(CNS(=O)(=O)c2ccc(Br)cc2)n1C,i,-6*,i,i,i,110
Cc1ccc(S(=O)(=O)Nc2ccc3c(c2)nc(CN2CCCC2)n3C)cc1,i,i,i,44*,i,97
c1ccc(-c2ncc(CN3CCN(c4ccccn4)CC3)[nH]2)cc1,i,-6*,i,i,i,103
CCN1C(=O)/C(=C\N2CCCc3ccccc32)SC1=S,i,i,20*,i,i,116
COc1ccc(OC)c(N2CC(O)(c3ccccc3)[N+]3=C2SCCC3)c1 (centres undefined),i,i,i,i,i,100
CC1CCCN(S(=O)(=O)c2ccc(NC(=O)C3CCN(C(=O)c4ccco4)CC3)cc2)C1 (centres undefined),i,i,i,60*,i,99
Cc1cccc2cc3c(nc12)-c1ccccc1C3=O,i,i,i,i,i,103
O=C(CCSc1nnc(-c2ccncc2)o1)Nc1ccc(Cl)cc1,i,i,i,i,i,112
Cc1cc2nc(C)c(Cl)c(=O)n2[nH]1,i,i,i,i,i,104
COc1cc(OC)c(OC)cc1CN1CCN(Cc2ccc(SC)cc2)CC1,i,i,i,43*,i,71
Nn1c(SCC(=O)NC2CCCCC2)nnc1-c1ccco1,.,.,.,.,.,119
Cc1cc(C)c(C)c(OCCCN(C)C)c1,i,i,13*,126*,i,98
SMILES,TRPC6 act,TRPC4 block,TRPC4 potent,TRPC4 act,TRPC6 inhibitor,CR mimetic SO
O=C(NCC(c1ccco1)N1CCCC1)c1sc2ccccc2c1Cl (centres undefined),i,i,i,43*,i,85
N=c1c(C(=O)NC2CCCC2)cc2c(=O)n3ccccc3nc2n1CCN1CCOCC1,i,i,i,i,i,102
CC(=O)N[C@H]1[C@H](OCc2ccccc2F)O[C@H](COC(C)=O)[C@@H](OC(C)=O)[C@@H]1OC(C)=O,i,i,i,i,i,96
CCCCOC(=O)c1ccc(NC(=O)c2ccccc2OC)cc1,i,i,i,i,i,115
COc1ccc(S(=O)(=O)Nc2ccc(Nc3ccccc3)cc2)cc1,i,i,i,i,i,102
CCOC(=O)c1cnc2ccccc2c1Nc1cc(C(=O)O)ccc1C,i,i,i,i,i,100
O=C(Nc1ccc(F)cc1F)c1ccco1,i,i,i,70*,i,134
Cc1noc(C)c1COC(=O)CCC(=O)c1ccc(F)cc1,i,i,i,i,i,103
CCS(=O)(=O)N1CCN(c2ccc([N+](=O)[O-])c(NC(C)c3ccccc3)c2)CC1 (centres undefined),i,i,i,i,i,101
O=C(CC12CC3CC(CC(C3)C1)C2)Nc1ccc(C(=O)O)cc1,i,i,i,i,i,104
CC(C)(C)[C@@H]1C=C(C(=O)NCc2ccccc2)O[C@H](OCc2ccc(CO)cc2)C1,i,i,13*,i,i,98
Cc1ccccc1NC(=S)NCCc1ccccn1,i,i,i,88*,i,97
Cn1c(N/N=C2\CCCc3ccccc32)nc2c1c(=O)n(Cc1ccc(F)cc1)c(=O)n2C,i,i,i,i,i,.
COc1ccc(CCC(=O)NC2CCCN(Cc3ccc(Cl)cc3)C2)cc1OC (centres undefined),i,i,i,i,i,108
CNCCCCOc1ccccc1-c1ccccc1,i,i,i,52*,i,107
Cc1cc(=O)oc2cc(OCC(=O)N3CCN(c4ccc(F)cc4)CC3)ccc12,i,i,i,i,i,115
O=C(NNC(=O)c1cc2ccccc2cc1O)Nc1ccc(F)cc1F,i,i,i,i,i,106
CC1=Nc2ccccc2/C1=C/c1nc(-c2ccc(C)s2)oc1O,i,i,i,i,i,94
COc1ccc(/C=C/C(=O)NC(=S)NNC(=O)Cc2cccs2)cc1,i,i,i,i,i,58*
CCCCc1ccc(N/C(N)=N/c2nc(C)cc(C)n2)cc1,i,i,i,77*,i,95
